Measured values taken from ChEMBL document CHEMBL1142864, “Potential cancer chemopreventive in vitro activities of monomeric xanthone derivatives from the marine algicolous fungus Monodictys putredinis” (J Nat Prod, 2007).
Active and inactive are the calls of the source. The calls are words filed in the database; no cut-off is given here.

Experiments:
[1] = Inhibition of beta-naphthoflavone-induced Cyp1A in rat […] cell; format: cell-based
Procedure, shortened: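 Enzyme source: homogenates of β-naphthoflavone-induced H4IIE rat hepatoma cells. Cyp1A activity measured as dealkylation of 3-cyano-7-ethoxycoumarin to fluorescent 3-cyano-7-hydroxycoumarin, expressed in nmol/min/mg protein. α-Naphthoflavone positive control. Dose-response to IC50; percent inhibition given at 50 µM final concentration.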

[2] = molecular target: Prostaglandin G/H synthase 1 (Homo sapiens) (UniProt P23219); assay: Inhibition of COX1 at 100 uM
Procedure, shortened: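 COX-1 (prostaglandin G/H synthase) activity followed by oxygen consumption during conversion of arachidonic acid to prostaglandins; single concentration 100 µM; IC50 only if inhibition exceeds 50%.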

[3] = molecular target: T1, Aromatase (Homo sapiens, UniProt P11511); assay: Inhibition of human recombinant aromatase at 50 uM
T1 sequence (P11511 whole entry): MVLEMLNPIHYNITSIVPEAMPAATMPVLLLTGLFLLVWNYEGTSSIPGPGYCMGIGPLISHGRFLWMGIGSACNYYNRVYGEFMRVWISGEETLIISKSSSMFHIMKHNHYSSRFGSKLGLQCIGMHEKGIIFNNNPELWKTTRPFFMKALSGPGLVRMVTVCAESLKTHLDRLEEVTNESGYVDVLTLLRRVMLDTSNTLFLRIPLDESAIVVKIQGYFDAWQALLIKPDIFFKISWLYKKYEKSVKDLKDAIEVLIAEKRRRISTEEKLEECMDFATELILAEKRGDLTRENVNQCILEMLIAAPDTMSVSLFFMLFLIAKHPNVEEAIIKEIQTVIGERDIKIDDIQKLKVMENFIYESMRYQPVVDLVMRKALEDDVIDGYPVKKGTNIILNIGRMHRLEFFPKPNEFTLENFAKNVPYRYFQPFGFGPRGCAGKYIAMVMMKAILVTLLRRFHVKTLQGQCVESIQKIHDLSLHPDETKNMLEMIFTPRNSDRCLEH

[4] = DPPH radical scavenging activity upto 250 uM; format: functional
Procedure, shortened: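 Photometric reaction with stable DPPH free radical in microplate format, compounds up to 250 µM.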

[5] = test system: Cyp1A (Rattus norvegicus); assay: Inhibition of beta-naphthoflavone-induced Cyp1A in rat H4IIE cell at 50 uM; details: H4IIE cells with beta-naphthoflavone-induced Cyp1A
[6] = Superoxide anion radical scavenging activity upto 50 uM; format: functional
Procedure, shortened: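 Superoxide anion generated by xanthine oxidase oxidising hypoxanthine to uric acid; scavenging tested up to 50 µM.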

[7] = Cytotoxicity against mouse Hepa 1c1c7 cells upto 400 uM; format: cell-based
Procedure, shortened: (§1)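 Hepa 1c1c7 murine hepatoma cultures exposed in parallel with the QR induction assay; tested up to 400 µM for one hydroxanthone and up to 50 µM for the others; cytotoxicity judged alongside QR specific activity.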

[8] = Cytotoxicity against mouse Hepa 1c1c7 cells upto 50 uM; format: cell-based; procedure, shortened: as §1
[9] = molecular target: T1, Aromatase; assay: Inhibition of human recombinant aromatase

Prostaglandin G/H synthase 1 (Homo sapiens), sequence (P23219 whole entry): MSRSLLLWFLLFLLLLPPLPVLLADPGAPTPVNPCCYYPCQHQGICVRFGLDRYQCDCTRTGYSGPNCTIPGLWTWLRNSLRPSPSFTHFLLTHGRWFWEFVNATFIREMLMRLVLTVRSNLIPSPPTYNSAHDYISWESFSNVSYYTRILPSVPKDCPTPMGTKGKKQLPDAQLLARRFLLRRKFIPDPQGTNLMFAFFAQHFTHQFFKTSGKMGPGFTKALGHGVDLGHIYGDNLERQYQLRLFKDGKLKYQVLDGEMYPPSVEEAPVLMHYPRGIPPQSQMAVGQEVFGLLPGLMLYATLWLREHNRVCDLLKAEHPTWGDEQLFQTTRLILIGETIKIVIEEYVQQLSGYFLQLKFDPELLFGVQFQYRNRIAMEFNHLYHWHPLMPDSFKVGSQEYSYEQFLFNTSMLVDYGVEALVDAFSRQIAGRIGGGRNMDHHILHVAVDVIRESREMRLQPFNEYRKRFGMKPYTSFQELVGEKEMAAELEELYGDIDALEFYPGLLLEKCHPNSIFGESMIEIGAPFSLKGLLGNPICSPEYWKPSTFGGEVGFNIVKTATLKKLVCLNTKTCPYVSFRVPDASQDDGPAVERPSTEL

Row | SMILES | IC50 [1] [µM] | inhibition [2] [%] | inhibition at 50 µM [3] [%] | inhibition at 50 µM [5] [%] | IC50 [9] [µM] | Activity [4] | Activity [6] | Activity [7] | Activity [8]
1 | Cc1cc(O)c(C(=O)c2c(O)cccc2O)c(C(=O)O)c1 [MONODICTYPHENONE] | > 50 | < 50 | 25 | 28 |  | inactive | inactive |  | 
2 | Cc1cc(O)c2c(c1)O[C@]1(C)[C@@H](O)[C@@H](O)C[C@H](O)[C@@H]1C2=O [MONODICTYSIN A] | > 50 | < 50 | 32 | 40 |  | inactive | inactive | Not Active | 

These reach a lower IC50 [1]. Values come first.

Row | IC50 [1] [µM] | inhibition [2] [%] | inhibition at 50 µM [3] [%] | inhibition at 50 µM [5] [%] | IC50 [9] [µM] | SMILES | Activity [4] | Activity [6] | Activity [7] | Activity [8]
3 | 0.0035 |  |  |  |  | O=c1cc(-c2ccccc2)oc2c1ccc1ccccc12 [ALPHA-NAPHTHOFLAVONE] |  |  |  | 
4 | 23.3 | < 50 | 9 |  |  | C[C@H]1C[C@H](O)[C@@H]2C(=O)c3c(O)cccc3O[C@]2(C)[C@H]1O [MONODICTYSIN B] | inactive | inactive |  | Not Active
5 | 3 | < 50 |  |  | 28.3 | COc1cc(O)c2c(c1)O[C@]1(C)[C@@H](O)[C@@H](C)C[C@H](O)[C@@H]1C2=O [MONODICTYSIN C] | inactive | inactive |  | Not Active
6 | 34.8 | < 50 | 37 |  |  | Cc1cc(C(=O)O)c2c(=O)c3c(O)cccc3oc2c1 [MONODICTYXANTHONE] | inactive | inactive |  | 
